Bioassay records from PubChem BioAssay.
Myeloid diff 2: induction of myeloid progenitor differentiation, primary screen, cell-based, flow cytometry, MLPCN library | ER-HoxA9 myeloid progenitors, lysozyme-GFP differentiation | calls only at 10 µM | 360,000 tested, 1% active | AID 624256, 2012;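 active = normalized GFP-positive differentiation at or above the plate's own cutoff, the solvent-only control mean plus 3 SD; inconclusive = no clear call, values can overlap the other calls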;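 also: cells exposed to compound for four days before flow analysis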
T cell HTS: modulators of CD8 T cell-vesicle binding, primary screen, mouse 2C CD8+ T cells, flow cytometry | response (vesicle binding), % at 7 µM | 2C CD8+ T cell-vesicle binding; hits give low values | AID 2052, 2009 | 330,000 tested, 0.068% active;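 active = response, share of CD8 T cells binding vesicles, and their 90th percentile fluorescence all below set limits, cut at about 80% in these data, passing the limit was not always enough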;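 also: values below 100% mean blocked vesicle binding to the CD8+ T cells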
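System: murine 2C transgenic CD8+ T lymphocytes; also added: QL9-loaded Drosophila micro-vesicles; times: binding 1.5 h at 37 °C; measured by: flow cytometry, PE anti-B7-1 (FL2) versus Alexa647 anti-CD8 (FL8), PFA-fixed; control set: Peptide-free naked vesicles (low) and QL9 vesicles with 0.7% DMSO vehicle (high)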
Vif imaging: HIV Vif self-association inhibitors, primary screen, imaging, HEK293T, single point. HEK293T cells, Vif self-association by quenched fluorescence, 24 h. inhibition, % at 7.49 µM. 340,000 tested, 0.35% active; in the data active = inhibition above about 50%, passing the limit was not always enough; inconclusive = no clear call, values can overlap the other calls; inactive = below about 31%
DSG3 Ab inh: inhibitors of pemphigus antibody binding to DSG3, primary screen, biochemical, bead-based, flow cytometry, scFv-GFP | DSG3-coupled beads, scFv-anti-DSG3-GFP binding; hits give low values | binding (percent of control), % at 10 µM | 310,000 tested, 0.48% active;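 active = binding more than 3 SD below its plate's average and above zero; inconclusive = below that plate limit but binding exactly zero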;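 also: hits lower antibody fragment binding to DSG3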
Target sequence (P32926 whole entry, looked up, the tested form may be a part): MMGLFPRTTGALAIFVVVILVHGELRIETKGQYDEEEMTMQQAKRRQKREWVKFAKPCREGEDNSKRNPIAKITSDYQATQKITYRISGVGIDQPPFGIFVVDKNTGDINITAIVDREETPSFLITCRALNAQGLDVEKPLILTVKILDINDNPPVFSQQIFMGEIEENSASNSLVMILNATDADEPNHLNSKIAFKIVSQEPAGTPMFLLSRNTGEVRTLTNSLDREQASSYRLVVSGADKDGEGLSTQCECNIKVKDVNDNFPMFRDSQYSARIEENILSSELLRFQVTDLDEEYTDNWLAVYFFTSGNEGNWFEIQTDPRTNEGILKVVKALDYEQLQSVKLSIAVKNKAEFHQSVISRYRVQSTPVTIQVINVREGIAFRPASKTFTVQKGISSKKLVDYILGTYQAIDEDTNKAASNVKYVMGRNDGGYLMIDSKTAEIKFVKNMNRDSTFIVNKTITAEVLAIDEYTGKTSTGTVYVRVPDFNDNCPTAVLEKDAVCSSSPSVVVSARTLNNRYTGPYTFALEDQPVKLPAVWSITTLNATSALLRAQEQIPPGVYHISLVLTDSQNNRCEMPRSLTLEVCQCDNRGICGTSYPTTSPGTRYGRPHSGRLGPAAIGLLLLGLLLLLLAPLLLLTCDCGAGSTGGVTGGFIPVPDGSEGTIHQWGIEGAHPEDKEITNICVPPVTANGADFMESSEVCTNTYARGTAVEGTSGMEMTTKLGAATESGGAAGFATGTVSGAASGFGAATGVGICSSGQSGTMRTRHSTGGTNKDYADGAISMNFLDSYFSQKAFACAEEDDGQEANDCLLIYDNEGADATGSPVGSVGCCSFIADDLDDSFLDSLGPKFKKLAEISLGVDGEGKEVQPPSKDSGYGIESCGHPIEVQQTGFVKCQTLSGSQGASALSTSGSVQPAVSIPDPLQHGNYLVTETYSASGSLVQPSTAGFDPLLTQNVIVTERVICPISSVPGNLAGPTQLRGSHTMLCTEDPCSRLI
Large screens that a line does not name were inactive. The list is not random: actives were taken first. Their share in the collection is about 1.7%.

CCOC(=O)C1=CCC(c2ccccc2)N(S(=O)(=O)c2ccccc2C)C1 (stereo unspecified)	none (no result: T cell HTS, Vif imaging, DSG3 Ab inh)
CC(=O)N(C)c1cccc([N+](=O)[O-])c1	none (no result: Vif imaging)
CCCC[C@@H]1CCCO[C@@](C(=O)NCc2ccc(C)o2)(C(F)(F)F)C1	none (no result: T cell HTS)
CN(Cc1ccccc1)C(=O)c1cccc(NC(=O)Cc2cccc(NC(=O)C3CCN(C(=O)C4CC4)CC3)c2)c1	Myeloid diff 2 active (no result: T cell HTS)
CS(=O)(=O)c1cnc(-c2ccccc2)nc1Sc1ccc(F)cc1	DSG3 Ab inh 64
COc1ccc(N2CCN(C(=O)COC(=O)CC(NC(N)=O)c3ccc(Cl)cc3)CC2)cc1 (stereo unspecified)	none (no result: T cell HTS, Vif imaging)
N#Cc1ccc2c(=O)n(-c3ccccc3)sc2c1	DSG3 Ab inh 67.9 (no result: T cell HTS)
COc1ccccc1N(C)S(=O)(=O)c1ccc(C(=O)N(C)Cc2ccc(Cl)s2)cc1	none
C=CCn1c(=NC(=O)c2ccc(S(=O)(=O)N3CCCc4ccccc43)cc2)sc2cc(S(N)(=O)=O)ccc21	none
COc1ccc(CNC(=O)c2ccc(-c3ccccc3)cc2)cc1OC	DSG3 Ab inh 76.2
COc1cccc(CC2(CO)CCN(C(=O)NC3CCCCC3)CC2)c1	none
CC(=O)Nc1ccc(C(=O)N2CCCCC2c2cc(C(=O)Nc3ccccc3Cl)no2)cc1 (stereo unspecified)	none (no result: T cell HTS, DSG3 Ab inh)
COc1cc2c(cc1OC)C(C)N(C(=O)/C=C/c1cc(OC)c(OC)c(OC)c1)CC2 (stereo unspecified)	DSG3 Ab inh 82.0
CC(C)(c1ccc(O)cc1)c1ccc(O)c(C(=O)O)c1	none (no result: T cell HTS)
CN(C)S(=O)(=O)c1cccc(NC(=O)c2ccc(S(=O)(=O)N3CCCCC3)cc2)c1	none
C=CCN1C(=O)C(C)(C)N(C(C)=O)c2ccccc21	none
Fc1ccc(C2=NN(c3ccccc3)C(c3ccco3)C2)cc1 (stereo unspecified)	none
CN(C(=O)COC(=O)Cc1ccc(Br)cc1)c1c(N)n(Cc2ccccc2)c(=O)[nH]c1=O	none (no result: T cell HTS, Vif imaging)
O=C(N[C@H]1C/C=C\C[C@@H](CC(=O)N(CCO)Cc2ccccc2)C(=O)NC[C@H](c2ccccc2)OC1=O)OCC1c2ccccc2-c2ccccc21	Myeloid diff 2 active
COc1ccc(C(=O)c2sc3nc(-c4ccccc4)ccc3c2N)cc1	Myeloid diff 2 active
CSc1nc2ccc(S(=O)(=O)N3CCOCC3)cc2s1	none
C=CCn1c(N2CCN(c3ccc(OC)cc3)CC2)nc2c1c(=O)n(C)c(=O)n2C	none
Clc1ccc(CSc2ccc(-c3cccnc3)nn2)cc1	Myeloid diff 2 active
COc1ccccc1CNc1ccc2c(c1)CCC2	Myeloid diff 2 active
COc1ccccc1/C=N\NC(=O)c1ccc(COc2ccc(C)c(C)c2)o1	Myeloid diff 2 active
COc1ccc(-c2cc(=O)c3ccc(O)cc3o2)cc1OC	none (no result: T cell HTS, DSG3 Ab inh)
CC[C@H]1c2[nH]c3ccccc3c2C[C@@H]2C(=O)N(c3ccc(F)cc3)C(=O)N21	Myeloid diff 2 active
CC1(C)CC(=O)C=C(NCC(=O)O)C1	none
CCOC(=O)c1cc(OC(=O)c2ccccc2OC)n(-c2ccccc2)n1	Vif imaging 78
CC1(C(=O)NS(=O)(=O)C2CC2)CCCN(C(=O)c2cccc(Cl)c2)C1 (stereo unspecified)	none (no result: T cell HTS, DSG3 Ab inh)
Cc1cccc(C)c1-c1ccc(CN2C(CC(C)C)C(=O)N(Cc3cn(CC4CCCCC4)nn3)CCS2(=O)=O)cc1 (stereo unspecified)	none (no result: T cell HTS, Vif imaging)
CCNC(=O)C1(C)CCN(C(=O)c2ccccc2F)C1 (stereo unspecified)	none (no result: T cell HTS, DSG3 Ab inh)
Cc1nn(CC(C)C)c(Cl)c1C(=O)N(C)CC(=O)Nc1c(Cl)cccc1Cl	Myeloid diff 2 active
CCCc1cc(=O)n2[nH]c(C)cc2n1	DSG3 Ab inh 82.8
COc1cc(C2C3=C(COC3=O)Oc3cc4c(cc32)OCO4)cc(OC)c1O (stereo unspecified)	Myeloid diff 2 inconclusive, Vif imaging 60.2 (no result: T cell HTS)
Cc1ccc(OCC(=O)N/N=C\c2ccc(C)o2)c([N+](=O)[O-])c1	Myeloid diff 2 active (no result: T cell HTS)
Cc1ccc2c(CN(C)Cc3cccc(F)c3)cc(=O)oc2c1C	none
COc1ccc(/C=C2/C(=O)N=C(N)N2C)cc1OC	Myeloid diff 2 active
O=C/C(=C\Nc1ccccn1)c1nc2ccccc2o1	none (no result: Vif imaging)
COc1ccccc1N=C1NC(=O)/C(=C/c2ccc(N(C)C)cc2)S1	Myeloid diff 2 inconclusive
COc1ccccc1NC(=S)N1CCN(C(=O)C2CCCO2)CC1 (stereo unspecified)	Vif imaging 64
CN1CCCN(C(=O)Cc2c(Cl)cccc2Cl)c2nc3ccccc3nc21	Myeloid diff 2 active
Cc1ccccc1NS(=O)(=O)c1ccc(NC(=O)CSCc2ccc(Br)cc2)cc1	T cell HTS 0.0
CCOc1ccccc1N1CCN(C(=O)/C=C/c2cccc([N+](=O)[O-])c2)CC1	Myeloid diff 2 active
COc1ccc(Cc2c(-c3cccc(Cl)c3)nc3c(C)cc(Br)cn23)c(C)c1	none (no result: T cell HTS, Vif imaging, DSG3 Ab inh)
CC1(C)CC[C@]2(CO)[C@@H](O)C[C@]3(C)C(=CCC4[C@@]5(C)CC[C@H](O)C(C)(C)C5CC[C@]43C)[C@@H]2C1 (stereo partly specified)	none (no result: Myeloid diff 2, Vif imaging, DSG3 Ab inh)
Nc1cccn2c(-c3ccc(Cl)c(Cl)c3)cnc12	Myeloid diff 2 active
O=C(CSCc1ccc(Br)cc1)Nc1ccc(S(=O)(=O)N2CCOCC2)cc1	none
COc1ccc(-n2c(O)c(C=Nc3ccccc3)c3ccccc3c2=O)cc1	none (no result: Myeloid diff 2)
CCN(CC(=O)Nc1ccccc1C(F)(F)F)C(=O)c1ccc2c(=O)n3c(nc2c1)CCC3	Myeloid diff 2 active (no result: DSG3 Ab inh)
N#CCc1nc2ccc(S(=O)(=O)N3CCOCC3)cc2s1	Myeloid diff 2 active
CCCCNC(=O)/C(C#N)=C/c1ccc2c(c1)OCCO2	T cell HTS 0.0
COc1ccc(CNC(=O)Nc2cccs2)cc1OC	Vif imaging 56.1
CC(=O)Nc1sc2c(c1-c1nc3ccccc3s1)CN(C(C)C)CC2	Myeloid diff 2 inconclusive
COC(=O)c1ccccc1NC(=O)C1CCCO1 (stereo unspecified)	Myeloid diff 2 active
Cc1c(Cl)cccc1NC(=O)NN1CCN(C)CC1	Myeloid diff 2 active
O=C(NCCCCc1ccccc1)Nc1cccc(F)c1	none
COC(=O)[C@@]12CCCCN1[C@H](c1ccc(-c3ccc(F)cc3)cc1)[C@@H]1C(=O)N(C)C(=O)[C@@H]12	none
Cc1ccc2c(CN(C)Cc3ccccc3)cc(=O)oc2c1C	DSG3 Ab inh 63.9
CCCCCCCCNC(=O)/C(C#N)=C/c1ccc2c(c1)OCCO2	none
COc1cc2c(cc1OC)C(c1ccc(-c3ccc(Cl)cc3Cl)o1)=NCC2	none
Cc1nn(C)cc1C(C(=O)NC1CCCCC1)N(Cc1ccc(F)cc1)C(=O)c1cnccn1 (stereo unspecified)	DSG3 Ab inh 54
CCN(CC(=O)Nc1ccc2c(c1)OCCO2)C(=O)/C=C/c1cc(Br)ccc1OC	none (no result: T cell HTS)
N=c1c(C(=O)NC2CCCCC2)cc2c(=O)n3ccccc3nc2n1Cc1cccnc1	Myeloid diff 2 active
COc1ccc(Nc2nc(-c3c[nH]c4ccccc34)cs2)cc1	Myeloid diff 2 active
